# Measurements as given in ChEMBL document CHEMBL4330069, “Boosting the efficacy of anti-MRSA β-lactam antibiotics via an easily accessible, non-cytotoxic and orally bioavailable FtsZ inhibitor” (Eur J Med Chem, 2019).
# What was measured:
# [1] = system: L929; test: Cytotoxicity against mouse L929 cells by MTS assay; assay type: cell-based
# Procedure, shortened: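 MTS assay on L929 mouse fibroblasts; IC50 reported as the average of three independent measurements.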
# [2] = Selective index, ratio of IC50 for mouse L929 cells to MIC for Staphylococcus aureus ATCC 29213
# Procedure, shortened: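 Selectivity index calculated as L929 IC50 (μM) divided by S. aureus MIC (μM).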
# [3] = system: Staphylococcus aureus; test: Antibacterial activity against multidrug-resistant Staphylococcus aureus isolate 254 by broth microdilution assay; assay type: functional
# Procedure, shortened: (§1)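 Broth microdilution MIC per CLSI guidelines against clinical MRSA isolates, for β-lactams and test compound alone and in combination. Compounds were dissolved in DMSO. Growth was read by eye, in duplicate. FIC index = FIC(compound) + FIC(drug); synergy defined as FIC index ≤0.5.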
# [4] = system: Staphylococcus aureus; test: Antibacterial activity against multidrug-resistant Staphylococcus aureus isolate 417 by broth microdilution assay; assay type: functional; procedure, shortened: as §1
# [5] = system: Staphylococcus aureus; test: Antibacterial activity against multidrug-resistant Staphylococcus aureus isolate 774 by broth microdilution assay; assay type: functional; procedure, shortened: as §1
# [6] = system: Staphylococcus aureus; test: Antibacterial activity against multidrug-resistant Staphylococcus aureus isolate 85 by broth microdilution assay; assay type: functional; procedure, shortened: as §1
# [7] = system: Staphylococcus aureus; test: Synergistic antibacterial activity against multidrug-resistant Staphylococcus aureus isolate 231 in presence of amoxicillin by broth microdilution assay; assay type: functional
# Procedure, shortened: (§2)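 Clinical MRSA isolate panel; compound and β-lactam tested alone and in combination by CLSI broth microdilution, compounds dissolved in DMSO, growth inhibition scored by eye, run in duplicate. FIC index = FIC(compound) + FIC(drug), each the MIC in combination divided by the MIC alone; an index ≤ 0.5 was called synergy.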
# [8] = system: Staphylococcus aureus; test: Synergistic antibacterial activity against multidrug-resistant Staphylococcus aureus isolate 2516 in presence of amoxicillin by broth microdilution assay; assay type: functional; procedure, shortened: as §2
# [9] = system: Staphylococcus aureus; test: Synergistic antibacterial activity against multidrug-resistant Staphylococcus aureus isolate 1717 in presence of amoxicillin by broth microdilution assay; assay type: functional; procedure, shortened: as §2
# [10] = system: Staphylococcus aureus; test: Synergistic antibacterial activity against multidrug-resistant Staphylococcus aureus isolate 2973 in presence of amoxicillin by broth microdilution assay; assay type: functional
# Procedure, shortened: (§3)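 CLSI broth microdilution on clinical MRSA isolates. MICs were measured for the β-lactam alone, the test agent alone and the two combined. Compounds were dissolved in DMSO, and growth inhibition was scored by eye. FIC index is the sum, over both agents, of MIC in combination divided by MIC alone. An FIC index ≤0.5 was taken as synergy.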
# [11] = system: Staphylococcus aureus; test: Synergistic antibacterial activity against multidrug-resistant Staphylococcus aureus isolate 2490 in presence of methicillin by broth microdilution assay; assay type: functional; procedure, shortened: as §2
# [12] = system: Staphylococcus aureus; test: Synergistic antibacterial activity against multidrug-resistant Staphylococcus aureus isolate 254 in presence of methicillin by broth microdilution assay; assay type: functional; procedure, shortened: as §3
# [13] = system: Staphylococcus aureus; test: Synergistic antibacterial activity against multidrug-resistant Staphylococcus aureus isolate 1136 in presence of methicillin by broth microdilution assay; assay type: functional; procedure, shortened: as §2
# [14] = system: Staphylococcus aureus; test: Synergistic antibacterial activity against multidrug-resistant Staphylococcus aureus isolate 256 in presence of cloxacillin by broth microdilution assay; assay type: functional; procedure, shortened: as §3
# [15] = system: Staphylococcus aureus; test: Synergistic antibacterial activity against multidrug-resistant Staphylococcus aureus isolate 2516 in presence of cloxacillin by broth microdilution assay; assay type: functional; procedure, shortened: as §3
# [16] = system: Staphylococcus aureus; test: Synergistic antibacterial activity against multidrug-resistant Staphylococcus aureus isolate 2919 in presence of cloxacillin by broth microdilution assay; assay type: functional; procedure, shortened: as §3
# [17] = system: Staphylococcus aureus; test: Synergistic antibacterial activity against multidrug-resistant Staphylococcus aureus isolate 1449 in presence of cloxacillin by broth microdilution assay; assay type: functional; procedure, shortened: as §2
# [18] = system: Staphylococcus aureus; test: Synergistic antibacterial activity against multidrug-resistant Staphylococcus aureus isolate 1344 in presence of cefuroxime by broth microdilution assay; assay type: functional; procedure, shortened: as §2
# [19] = system: Staphylococcus aureus; test: Synergistic antibacterial activity against multidrug-resistant Staphylococcus aureus isolate 1136 in presence of cefuroxime by broth microdilution assay; assay type: functional; procedure, shortened: as §2
# [20] = system: Staphylococcus aureus; test: Synergistic antibacterial activity against multidrug-resistant Staphylococcus aureus isolate 1402 in presence of cefuroxime by broth microdilution assay; assay type: functional; procedure, shortened: as §2
# [21] = system: Staphylococcus aureus; test: Synergistic antibacterial activity against multidrug-resistant Staphylococcus aureus isolate 2728 in presence of cefuroxime by broth microdilution assay; assay type: functional; procedure, shortened: as §3
# [22] = system: Staphylococcus aureus; test: Synergistic antibacterial activity against multidrug-resistant Staphylococcus aureus isolate 2224 in presence of cefuroxime by broth microdilution assay; assay type: functional; procedure, shortened: as §2
# [23] = system: Staphylococcus aureus; test: Synergistic antibacterial activity against multidrug-resistant Staphylococcus aureus isolate 3580 in presence of cefuroxime by broth microdilution assay; assay type: functional
# [24] = system: Staphylococcus aureus; test: Synergistic antibacterial activity against multidrug-resistant Staphylococcus aureus isolate 254 in presence of meropenem by broth microdilution assay; assay type: functional; procedure, shortened: as §3
# [25] = system: Staphylococcus aureus; test: Synergistic antibacterial activity against multidrug-resistant Staphylococcus aureus isolate 231 in presence of meropenem by broth microdilution assay; assay type: functional; procedure, shortened: as §2
# [26] = system: Staphylococcus aureus; test: Synergistic antibacterial activity against multidrug-resistant Staphylococcus aureus isolate 3267 in presence of meropenem by broth microdilution assay; assay type: functional; procedure, shortened: as §3
# [27] = system: Staphylococcus aureus; test: Synergistic antibacterial activity against multidrug-resistant Staphylococcus aureus isolate 1449 in presence of meropenem by broth microdilution assay; assay type: functional; procedure, shortened: as §2
# [28] = system: Staphylococcus aureus; test: Synergistic antibacterial activity against multidrug-resistant Staphylococcus aureus isolate 231 assessed as fractional Inhibitory concentration index in presence of amoxicillin by broth microdilution assay; assay type: functional
# Procedure, shortened: (§4)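 CLSI broth microdilution run on clinical MRSA isolates with each β-lactam alone, the test agent alone, and the two combined; agents dissolved in DMSO. Growth inhibition was read by eye. FIC index = FIC(compound) + FIC(β-lactam), where each FIC is the MIC in combination divided by the MIC alone. An index ≤0.5 was taken as synergy.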
# [29] = system: Staphylococcus aureus; test: Synergistic antibacterial activity against multidrug-resistant Staphylococcus aureus isolate 256 assessed as fractional Inhibitory concentration index in presence of amoxicillin by broth microdilution assay; assay type: functional
# [30] = system: Staphylococcus aureus; test: Synergistic antibacterial activity against multidrug-resistant Staphylococcus aureus isolate 757 assessed as fractional Inhibitory concentration index in presence of amoxicillin by broth microdilution assay; assay type: functional
# [31] = system: Staphylococcus aureus; test: Synergistic antibacterial activity against multidrug-resistant Staphylococcus aureus isolate 254 assessed as fractional Inhibitory concentration index in presence of methicillin by broth microdilution assay; assay type: functional
# [32] = system: Staphylococcus aureus; test: Synergistic antibacterial activity against multidrug-resistant Staphylococcus aureus isolate 2516 assessed as fractional Inhibitory concentration index in presence of methicillin by broth microdilution assay; assay type: functional; procedure, shortened: as §4
# [33] = system: Staphylococcus aureus; test: Synergistic antibacterial activity against multidrug-resistant Staphylococcus aureus isolate 358 assessed as fractional Inhibitory concentration index in presence of methicillin by broth microdilution assay; assay type: functional
# [34] = system: Staphylococcus aureus; test: Synergistic antibacterial activity against multidrug-resistant Staphylococcus aureus isolate 254 assessed as fractional Inhibitory concentration index in presence of cloxacillin by broth microdilution assay; assay type: functional
# [35] = system: Staphylococcus aureus; test: Synergistic antibacterial activity against multidrug-resistant Staphylococcus aureus isolate 774 assessed as fractional Inhibitory concentration index in presence of cloxacillin by broth microdilution assay; assay type: functional
# [36] = system: Staphylococcus aureus; test: Synergistic antibacterial activity against multidrug-resistant Staphylococcus aureus isolate 3580 assessed as fractional Inhibitory concentration index in presence of cefuroxime by broth microdilution assay; assay type: functional
# [37] = system: Staphylococcus aureus; test: Synergistic antibacterial activity against multidrug-resistant Staphylococcus aureus isolate 2728 assessed as fractional Inhibitory concentration index in presence of meropenem by broth microdilution assay; assay type: functional
# [38] = system: Staphylococcus aureus; test: Synergistic antibacterial activity against multidrug-resistant Staphylococcus aureus isolate 85 assessed as fractional Inhibitory concentration index in presence of meropenem by broth microdilution assay; assay type: functional
structure (smiles),measurement,setting,value
CCCCCCCCCNc1ccc(F)c(C(N)=O)c1F,IC50,[1],> 100 µM
same,Selectivity Index,[2],>32
same,MIC,[3],16 µg/mL
same,MIC,[4],32 µg/mL
same,MIC,[5],512 µg/mL
same,MIC,[6],1020 µg/mL
same,MIC,[7],4 µg/mL
same,MIC,[8],8 µg/mL
same,MIC,[9],2 µg/mL
same,MIC,[10],8 µg/mL
same,MIC,[11],4 µg/mL
same,MIC,[12],4 µg/mL
same,MIC,[13],4 µg/mL
same,MIC,[14],1 µg/mL
same,MIC,[15],2 µg/mL
same,MIC,[16],1 µg/mL
same,MIC,[17],0.5 µg/mL
same,MIC,[18],4 µg/mL
same,MIC,[19],2 µg/mL
same,MIC,[20],2 µg/mL
same,MIC,[21],2 µg/mL
same,MIC,[22],2 µg/mL
same,MIC,[23],2 µg/mL
same,MIC,[24],8 µg/mL
same,MIC,[25],4 µg/mL
same,MIC,[26],8 µg/mL
same,MIC,[27],4 µg/mL
same,fractional inhibitory concentration index (FICI),[28],0.5
same,fractional inhibitory concentration index (FICI),[29],0.1
same,fractional inhibitory concentration index (FICI),[30],0.3
same,fractional inhibitory concentration index (FICI),[31],0.3
same,fractional inhibitory concentration index (FICI),[32],0.2
same,fractional inhibitory concentration index (FICI),[33],0.3
same,fractional inhibitory concentration index (FICI),[34],0.2
same,fractional inhibitory concentration index (FICI),[35],0.5
same,fractional inhibitory concentration index (FICI),[36],0.1
same,fractional inhibitory concentration index (FICI),[37],2
same,fractional inhibitory concentration index (FICI),[38],4
